Key:
[1] = folding enthalpy; higher = less favourable; fluorescence melt of hairpins on a sequencing array, two-state fit; conditions: sodium 0.088 M
Summary of the method: (§1)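 Cy3 signals were normalised both to pre-quench Cy3 and to control constructs. They came from library hairpins carrying annealed Cy3 and quencher oligos on a sequenced MiSeq flow cell, imaged in 50 mM Na-HEPES pH 8.0, 25 mM NaCl, in 2.5 °C steps up to 60 °C. Bootstrapped two-state fits gave melting temperature and folding enthalpy, and four replicates were combined by inverse variance. Fitted temperatures were then raised by 9.35 °C to match UV melts.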

[2] = melting temperature; fluorescence melt of hairpins on a sequencing array, two-state fit, raised by 9.35 °C to match UV melts; conditions: sodium 0.088 M
Summary of the method: as §1

Sequence | folding enthalpy [1] | Tm [2]
GTGCGCGAAAGCGGGCAC ((((((....)))..))) | -15.9 kcal/mol | 60.7 °C
GATAGTGGAAACACTGTC ((.((((....)))).)) | -29.7 kcal/mol | 43.4 °C
GATCCCCCAGGGATC ((((((...)))))) | -33.9 kcal/mol | 63.8 °C
GATCCCTCCTGGGATC ((((((....)))))) | -37 kcal/mol | 61 °C
GTGACCGAAAGGTCTCAC ((((((....)))..))) | -10.6 kcal/mol | 41.2 °C
GCCAACCGAAAGGTCGGC (((.(((....))).))) | -40.2 kcal/mol | 59.4 °C
GATCATAGTGATGATC ((((((....)))))) | -36.5 kcal/mol | 47.3 °C
GATCGATGATCGATC ((((((...)))))) | -22.2 kcal/mol | 50.7 °C
GGACAATCGAAAGATTCC (((..(((....)))))) | -8.86 kcal/mol | 27.5 °C
GTAAGCGAAAGCTGATAC ((((((....)))..))) | -12.2 kcal/mol | 29.8 °C
GACCAGAAATGGTC (((((....))))) | -33.2 kcal/mol | 51.2 °C
GTTACGCGAAAGCGAAC (((.(((....)))))) | -13.7 kcal/mol | 40 °C
GCGTAGCGAAAGCTCTGC ((..(((....)))..)) | -7.19 kcal/mol | 43.8 °C
CTATTGAAAAATAG (((((....))))) | -8.21 kcal/mol | 23.4 °C
GGGCAGCCGAAAGGCCCC (((..(((....)))))) | -15.1 kcal/mol | 48.1 °C
GCGGGTGCGAAAGCACGC (((..(((....)))))) | -10.3 kcal/mol | 55.7 °C
GATCTTTTCGAAGATC ((((((....)))))) | -33.5 kcal/mol | 46.4 °C
GCGTCAGACGC ((((...)))) | -22.7 kcal/mol | 52.3 °C
GCATCTCGAAAGAGGTGC (((.(((....))).))) | -37.4 kcal/mol | 59.8 °C
GGTAGGGGAAACCCTGTC (..((((....))))..) | -13.1 kcal/mol | 32.2 °C
GATCCTGCGAAGGATC ((((((....)))))) | -42.6 kcal/mol | 59.5 °C
GATCACGAGGGTGATC ((((((....)))))) | -38.1 kcal/mol | 54.6 °C
GTAGTCGAAAGACGCTAC ((((((....)))..))) | -14.2 kcal/mol | 36.1 °C

Sequence | folding enthalpy [1] | Tm [2]
GCGAGCGGAAACACCCGC (((.(.(....).).))) | -13.8 kcal/mol | 36.4 °C
GGCAGGGGAAACCCTACC ((.((((....)))).)) | -26.6 kcal/mol | 43.7 °C
GAGGGAGGAAACTCTCTC (((.(((....))).))) | -24.6 kcal/mol | 44.2 °C
GGCCCAGGAAACTGGACC ((.((((....)))).)) | -32.8 kcal/mol | 50.5 °C
GGATGGGGAAACCCGTTC (.(.(((....))).).) | -16.5 kcal/mol | 36.1 °C
GCTTCTTCGAAAGAAAGC (((..(((....)))))) | -16 kcal/mol | 30.3 °C
GATCCAAGGTGGATC ((((((...)))))) | -32.6 kcal/mol | 51.1 °C
GGGTAAGGAAACTTACCC (((((((....))))))) | -44.9 kcal/mol | 58.6 °C
GGTAGCCCGAAAGGGACC (((..(((....)))))) | -12.6 kcal/mol | 33.6 °C
GATCTTAGCCAAGATC ((((((....)))))) | -32.2 kcal/mol | 43.1 °C
GGGGCCGGAAACGACCCC ((((.((....)).)))) | -44.1 kcal/mol | 59.2 °C
GATCCAATGTTGGATC ((((((....)))))) | -35 kcal/mol | 52.6 °C
GGACAGCGAAAGCTATCC (((.(((....))).))) | -24.7 kcal/mol | 45 °C
GAGCGCGAAAGCGTTCTC ((((((....)))..))) | -18.1 kcal/mol | 66.8 °C
GCGTGTTCGAAAGAACGC (((..(((....)))))) | -14.7 kcal/mol | 50.5 °C
GATCTTTAGTAAGATC ((((((....)))))) | -29.9 kcal/mol | 40 °C
GGACGGGGAAACCCACCC ((..(((....)))..)) | -10.4 kcal/mol | 26.1 °C
GATCCGCAACGGATC ((((((...)))))) | -33 kcal/mol | 55.8 °C
GAGGTGGGAAACCACCTC (((((((....))))))) | -31 kcal/mol | 69.2 °C
GCGTGGCGAAAGCAGCGC (((..((....))..))) | -33.8 kcal/mol | 67.9 °C
GATCGTTCCAACGATC ((((((....)))))) | -39.5 kcal/mol | 58.6 °C
GTGTAAGGAAACCTACAC (((((.(....).))))) | -30.6 kcal/mol | 38.1 °C
GGCAACGAAAGTTGAGCC ((((((....)))..))) | -15.3 kcal/mol | 45.4 °C

Sequence | folding enthalpy [1] | Tm [2]
GGCTCGGGAAACTGAGCC (((((.(....).))))) | -61.1 kcal/mol | 61.4 °C
GACCCAGGAAACTGAGTC (((.(((....))).))) | -30 kcal/mol | 37.9 °C
GTTTGCGGAAACGCAGAC ((.((((....)))).)) | -24.6 kcal/mol | 51.8 °C
GAGTCCGAAAGGACCTC ((((((....))).))) | -13.2 kcal/mol | 54.5 °C
GGTGGGGGAAACCCTGCC ((..(((....)))..)) | -27.9 kcal/mol | 47.8 °C
GGTTGACGAAAGTCGACC (((.(((....))).))) | -46.8 kcal/mol | 63 °C
GAAAGCGAAAGCTTTTC ((((((....))).))) | -12.9 kcal/mol | 47.1 °C
GCGACACGTCGC ((((....)))) | -28.3 kcal/mol | 61.4 °C
GGGGCTTCGAAAGAACCC (((..(((....)))))) | -20.4 kcal/mol | 49.1 °C
GCCACTCGAAAGAGGGC (((.(((....)))))) | -24.3 kcal/mol | 54.7 °C
GTGGAAGAAATTCCAC ((((((....)))))) | -34.8 kcal/mol | 51.8 °C
GGCTCTCGAAAGAGGCC (((.(((....)))))) | -43 kcal/mol | 56.9 °C
GCGATGCGAAAGCTTTGC ((.(.((....)).).)) | -21.2 kcal/mol | 46.3 °C
GATCTGAACCAGATC ((((((...)))))) | -34.6 kcal/mol | 46 °C
CGTTTCGGAAACGAACG (((.(((....)))))) | -26.3 kcal/mol | 44.9 °C
GGTAACGGAAACGTCACC (((.(((....))).))) | -32 kcal/mol | 42.8 °C
GGTAGCGAAAGCTGCACC ((((((....)))..))) | -13.2 kcal/mol | 39 °C
GCATTGCGAAAGCTAGGC ((.(.((....)).).)) | -17.9 kcal/mol | 48.7 °C
GCGGACATCCGC ((((....)))) | -22.5 kcal/mol | 56.5 °C
GCCAACGCGAAAGCGGGC (((..(((....)))))) | -16.4 kcal/mol | 63.4 °C
GTTGTTGGAAACAACAAC (((((((....))))))) | -41.5 kcal/mol | 58.6 °C
GTTTCCCGAAAGGGCAAC (((.(((....))).))) | -21.7 kcal/mol | 42 °C
GTCTTCGAAAGAAATGAC ((((((....)))..))) | -9.91 kcal/mol | 25.1 °C

Sequence | folding enthalpy [1] | Tm [2]
GGCCATACGAAAGTAGCC (((..(((....)))))) | -20.6 kcal/mol | 38.7 °C
GCGAGGCGAAAGCATTGC ((.(.((....)).).)) | -22.5 kcal/mol | 54.3 °C
GGTCTGGGAAACCAAACC (((.(((....))).))) | -29.9 kcal/mol | 35.1 °C
GTGAAAGGAAACTTTCGC (.(((((....))))).) | -27.3 kcal/mol | 45.2 °C
GCTCAGCGAAAGCGTAGC (((..((....))..))) | -18.1 kcal/mol | 49.7 °C
GATGTTGGAAACGACATC (((((.(....).))))) | -33.6 kcal/mol | 47.2 °C
GGGATCCGAAAGGACCC (((.(((....)))))) | -36.5 kcal/mol | 55.7 °C
GCGATAAGTCGC ((((....)))) | -18.9 kcal/mol | 49.8 °C
GGGTAGGGAAACCCACCC ((((.((....)).)))) | -29.2 kcal/mol | 48.3 °C
GTCGAGGGAAACCCCGAC ((((.((....)).)))) | -38.9 kcal/mol | 52 °C
GACGCCGGAAACGGCATC ((.((((....)))).)) | -11.4 kcal/mol | 43.4 °C
GCTGCGCGAAAGCGTTGC ((..(((....)))..)) | -18.9 kcal/mol | 56.7 °C
GACAGACGAAAGTCGGTC (((.(((....))).))) | -36.2 kcal/mol | 59.6 °C
GTCAAGACGAAAGTCGAC (((..(((....)))))) | -13.7 kcal/mol | 43.9 °C
GCGACCGAAAGGTAACGC ((((((....)))..))) | -29.6 kcal/mol | 51.9 °C
GTGAACGAAAGTTTGCAC ((((((....)))..))) | -15.4 kcal/mol | 32 °C
GCCGTTGGAAACAATGGC (((.(((....))).))) | -36.6 kcal/mol | 55.8 °C
GCCTGATCGAAAGATGGC (((..(((....)))))) | -25.2 kcal/mol | 41.9 °C
GGTCACGAAAGTGGACC ((((((....))).))) | -29 kcal/mol | 55.3 °C
GCCGCGCGAAAGCGCTGC ((.((((....)))).)) | -16.6 kcal/mol | 61.5 °C
GAACTGGGAAACCAATTC (((.(((....))).))) | -12.7 kcal/mol | 29.2 °C
GTGCGAGGAAACTCGTGC (..((((....))))..) | -23.3 kcal/mol | 48.4 °C
GCACTCGAAAGAGCTGC ((((((....))).))) | -28.3 kcal/mol | 48.1 °C

Reference: the array DNA melting data of Ke et al. (doi:10.1101/2024.01.08.574731)
